Data on two molecules can be found in ChEMBL document CHEMBL1250459, “Photoaffinity labeling of Ras converting enzyme 1 (Rce1p) using a benzophenone-containing peptide substrate” (Bioorg Med Chem, 2010).

Holding throughout (format): cell membranes
The target in data set [1] is T1, CAAX prenyl protease 2 (Saccharomyces cerevisiae S288c) (UniProt Q03530).
T1 sequence (whole entry): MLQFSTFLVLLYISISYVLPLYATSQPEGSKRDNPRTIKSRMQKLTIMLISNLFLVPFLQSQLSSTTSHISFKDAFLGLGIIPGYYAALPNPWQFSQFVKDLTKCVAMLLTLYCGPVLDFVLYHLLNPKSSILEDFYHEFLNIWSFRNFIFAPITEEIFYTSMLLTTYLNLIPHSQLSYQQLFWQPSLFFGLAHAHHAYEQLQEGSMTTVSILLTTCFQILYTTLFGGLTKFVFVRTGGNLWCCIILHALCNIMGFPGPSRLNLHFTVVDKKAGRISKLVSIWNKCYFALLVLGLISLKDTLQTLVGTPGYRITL
The data set is described as follows: Binding affinity to Rce1p in yeast membranes assessed as reduction in binding affinity at 0.75 uM after 30 mins by Western blotting in presence of 50 uM of (3S,6S,9S,12S,15S,18R,21S,24S,27S)-3,9,15-tris(4-aminobutyl)-24-sec-butyl-21-(4-(3,5-dinitrophenylamino)butyl)-12-((S)-1-hydroxyethyl)-6-(hydroxymethyl)-22-imino-27-(2-(methylthio)ethyl)-1,4,7,10,13,16,19,25-octaoxo-1-phenyl-18-(((2E,6E)-3,7,11-trimethyldodeca-2,6,10-trienylthio)methyl)-2,5,8,11,14,17,20,23,26-nonaazaoctacosan-28-oic acid. Also on record: scale not given: the % may be the effect or the level left. The procedure, abridged: (§1)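 Competition photolabelling: Rce1p-containing yeast membranes (0.25 μg/μL) with biotinylated benzophenone probe (0.75 μM) in 100 mM Hepes, 5 mM MgCl2, pH 7.5. Farnesylated competitor peptide added at 50 or 100 μM. UV photolysis 30 min at 4 °C, then streptavidin pull-down and anti-HA Western blot. Band intensities quantified by densitometry relative to the no-competitor reaction.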

Data set [2] has as its target T1, CAAX prenyl protease 2 (Saccharomyces cerevisiae S288c). The data set is described as follows: Binding affinity to Rce1p in yeast membranes assessed as reduction in binding affinity at 0.75 uM after 30 mins by Western blotting in presence of 100 uM of (3S,6S,9S,12S,15S,18R,21S,24S,27S)-3,9,15-tris(4-aminobutyl)-24-sec-butyl-21-(4-(3,5-dinitrophenylamino)butyl)-12-((S)-1-hydroxyethyl)-6-(hydroxymethyl)-22-imino-27-(2-(methylthio)ethyl)-1,4,7,10,13,16,19,25-octaoxo-1-phenyl-18-(((2E,6E)-3,7,11-trimethyldodeca-2,6,10-trienylthio)methyl)-2,5,8,11,14,17,20,23,26-nonaazaoctacosan-28-oic acid. Also on record: scale not given: the % may be the effect or the level left. The procedure, abridged: as §1

Substrate in data set [3]: CC[C@H](C)[C@H](NC(=O)[C@H](CCCCNc1cc([N+](=O)[O-])cc([N+](=O)[O-])c1)NC(=O)[C@H](CSC/C=C(\C)CC/C=C(\C)CCC=C(C)C)NC(=O)[C@H](CCCCN)NC(=O)[C@@H](NC(=O)[C@H](CCCCN)NC(=O)[C@H](CO)NC(=O)[C@H](CCCCN)NC(=O)c1ccccc1N)[C@@H](C)O)C(=O)N[C@@H](CCSC)C(=O)O
Kind of data set: (§2) Activity of Rce1p in yeast membranes assessed as enzyme-mediated Ca1a2X proteolysis measured every 30 to 60 seconds for 1 hr by spectrofluorimetric assay. The settings on record: Saccharomyces cerevisiae.

Substrate in data set [4]: CC[C@H](C)[C@H](NC(=O)[C@H](CCCCNc1cc([N+](=O)[O-])cc([N+](=O)[O-])c1)NC(=O)[C@H](CSC/C=C(\C)COCc1cccc(C(=O)c2ccccc2)c1)NC(=O)[C@H](CCCCN)NC(=O)[C@@H](NC(=O)[C@H](CCCCN)NC(=O)[C@H](CO)NC(=O)[C@H](CCCCN)NC(=O)c1ccccc1N)[C@@H](C)O)C(=O)N[C@@H](CCSC)C(=O)O
The data set is described as §2. The settings on record: Saccharomyces cerevisiae.

Substrate in data set [5]: CC[C@H](C)[C@H](NC(=O)[C@H](CCCCNc1cc([N+](=O)[O-])cc([N+](=O)[O-])c1)NC(=O)[C@H](CSC/C=C(\C)COCc1cccc(C(=O)c2ccccc2)c1)NC(=O)[C@H](CCCCN)NC(=O)[C@@H](NC(=O)[C@H](CCCCN)NC(=O)[C@H](CO)NC(=O)[C@H](CCCCN)NC(=O)c1ccccc1N)[C@@H](C)O)C(=O)N[C@@H](CCSC)C(=O)O
Kind of data set: Activity of Rce1p in yeast membranes assessed as enzyme-mediated Ca1a2X proteolysis per mg of protein measured every 30 to 60 seconds for 1 hr by spectrofluorimetric assay. The settings on record: Saccharomyces cerevisiae.

Several values for one entry are separate records, joined by “and”; a condition that tells them apart may be missing. Equal values may be shown once. Where a SMILES comes first, the peptide text is derived from it. [ ]: non-standard residue; d: D form. The star is where a group is joined. X1 = O=[N+]([O-])c1cc([N+](=O)[O-])cc(*)c1; Farnesyl = CC(C)=CCC/C(C)=C/CC/C(C)=C/C*; 2Abz = Nc1ccccc1C(=O)O

On to `CC[C@H](C)[C@H](NC(=O)[C@H](CCCCNc1cc([N+](=O)[O-])cc([N+](=O)[O-])c1)NC(=O)[C@H](CSC/C=C(\C)CC/C=C(\C)CCC=C(C)C)NC(=O)[C@H](CCCCN)NC(=O)[C@@H](NC(=O)[C@H](CCCCN)NC(=O)[C@H](CO)NC(=O)[C@H](CCCCN)NC(=O)c1ccccc1N)[C@@H](C)O)C(=O)N[C@@H](CCSC)C(=O)O` (H-[2Abz]KSKTKC(Farnesyl)K(X1)IM-OH), for which the Activity in data set [1] stood at 60%; in data set [2], 31%.

B1: CAAX prenyl protease 2 (Saccharomyces cerevisiae S288c), Q03530 (protein)
chain: MLQFSTFLVLLYISISYVLPLYATSQPEGSKRDNPRTIKSRMQKLTIMLISNLFLVPFLQSQLSSTTSHISFKDAFLGLGIIPGYYAALPNPWQFSQFVKDLTKCVAMLLTLYCGPVLDFVLYHLLNPKSSILEDFYHEFLNIWSFRNFIFAPITEEIFYTSMLLTTYLNLIPHSQLSYQQLFWQPSLFFGLAHAHHAYEQLQEGSMTTVSILLTTCFQILYTTLFGGLTKFVFVRTGGNLWCCIILHALCNIMGFPGPSRLNLHFTVVDKKAGRISKLVSIWNKCYFALLVLGLISLKDTLQTLVGTPGYRITL
Turning to B1, the Michaelis-Menten constant (Km) in data set [3] is 6.4 µM and 4 µM; in data set [4], 1.9 µM. Also, the Vmax in data set [5] amounted to 0.093 nmol/min/mg.
